Measurements published in ChEMBL document CHEMBL1138783, “Subtype selective substrates for histone deacetylases” (J Med Chem, 2004).
Square brackets hold non-standard residues; d marks the D form. Peptide text beside a SMILES is read from it. * marks the point of attachment. Asu = N[C@@H](CCCCCC(=O)O)C(=O)O; Aib = CC(C)(N)C(=O)O; NHOH = ON*

What was measured:
[1] = molecular target: Histone deacetylase; test: Inhibitory concentration against rat liver histone deacetylase (HDAC) with substrate 3a
[2] = molecular target: Histone deacetylase; test: Inhibitory concentration against rat liver histone deacetylase (HDAC) with substrate 5a
[3] = tested on: histone deacetylase (HDAC); test: Percent conversion by rat liver histone deacetylase (HDAC) was determined after 24 h; assay type: ADME; conditions: read-out: Conversion
How it was run: (§1)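 Deacetylase from rat liver, purified by ammonium sulfate precipitation and Q-sepharose NaCl-gradient chromatography (class I and II subtypes), in phosphate buffer pH 7.9 (EDTA, NaCl, glycerol, 2-mercaptoethanol). Enzyme preincubated 15 min at 4 °C, then run at 37 °C with candidate substrate and 7-hydroxycoumarin internal standard. Stopped with HCl/sodium acetate, ethyl acetate extraction, reversed-phase HPLC with fluorescence detection. Conversion taken against no-enzyme control. Duplicates.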

[4] = tested on: histone deacetylase (HDAC); test: Percent conversion by rat liver histone deacetylase (HDAC) was determined after 6 h; assay type: ADME; conditions: read-out: Conversion; how it was run: as §1
[5] = tested on: histone deacetylase (HDAC); test: Percent conversion by rat liver histone deacetylase (HDAC) was determined after 1 h; assay type: ADME; conditions: read-out: Conversion; how it was run: as §1
[6] = tested on: histone deacetylase (HDAC); test: Percent conversion by rat liver histone deacetylase (HDAC) was determined after 2 h; assay type: ADME; conditions: read-out: Conversion; how it was run: as §1
[7] = tested on: histone deacetylase (HDAC); test: Percent conversion by rat liver histone deacetylase (HDAC) was determined after 3 h; assay type: ADME; conditions: read-out: Conversion; how it was run: as §1
[8] = tested on: HDAC6/HDAC1 (Homo sapiens); test: Selectivity ratio for Histone deacetylase 6 versus Histone deacetylase 1
[9] = molecular target: Histone deacetylase; test: Inhibitory activity against rat liver Histone deacetylase with substrate 3a
[10] = molecular target: Histone deacetylase; test: Inhibitory activity against rat liver Histone deacetylase with substrate 5b
[11] = molecular target: Histone deacetylase; test: Inhibitory activity against rat liver Histone deacetylase with substrate 3b

Row | Compound | IC50 [1] [µM] | IC50 [2] [µM] | metabolised at 24 h [3] [%] | metabolised at 6 h [4] [%] | metabolised at 1 h [5] [%] | metabolised at 2 h [6] [%] | metabolised at 3 h [7] [%] | Selectivity [8] | IC50 [9] [µM] | IC50 [10] [µM] | IC50 [11] [µM]
1 | CN(C)c1ccc(C(=O)NCCCCCC(=O)NO)cc1 | 0.216 | 0.64 | – | – | – | – | – | – | – | – | –
2 | CC(=O)NCCCC[C@@H](NC(=O)OCc1ccccc1)C(=O)Nc1ccc2c(C)cc(=O)oc2c1 | – | – | 14 | 3 | 0 | 9 | 0 | – | – | – | –
3 | CC[C@@H](C)[C@@H]1NC(=O)[C@@H](Cc2ccc(OC)cc2)NC(=O)[C@H](CCCCCC(=O)NO)NC(=O)[C@H]2CCCN2C1=O | – | – | – | – | – | – | – | 34 | 0.0557 | 0.00629 | 0.0804
4 | CC(=O)NCCCC[C@H](NC(=O)OC(C)(C)C)C(=O)Nc1ccc2c(C)cc(=O)oc2c1 | – | – | 100 | 91 | 38 | 60 | 70 | – | – | – | –
5 | CC(=O)NCCCC[C@H](NC(=O)OC(C)(C)C)C(=O)Nc1ccc2c(C(F)(F)F)cc(=O)oc2c1 | – | – | 96 | 68 | 30 | 43 | 47 | – | – | – | –
6 | CN(C)c1ccc(C(=O)NCCCCCCCC(=O)NO)cc1 | – | – | – | – | – | – | – | – | 0.256 | 0.241 | 0.488
7 | Cc1cc(=O)oc2cc(NC(=O)[C@H](CCCCNC(=O)C(F)(F)F)NC(=O)OCc3ccccc3)ccc12 | – | – | 64 | 54 | 16 | 41 | 57 | – | – | – | –
8 | CN(C)c1ccc(C(=O)NCCCCCCC(=O)NO)cc1 | – | – | – | – | – | – | – | – | 0.0782 | 3.512 | 0.148
9 | O=C(CCCCC[C@@H]1NC(=O)[C@H]2CCCN2C(=O)[C@H](Cc2ccccc2)NC(=O)[C@H](Cc2ccccc2)NC1=O)NO | – | – | – | – | – | – | – | – | 0.349 | 0.0656 | 0.411
10 | CCCC(=O)NCCCC[C@H](NC(=O)OCc1ccccc1)C(=O)Nc1ccc2c(C)cc(=O)oc2c1 | – | – | 48 | 21 | 0 | 1 | 12 | – | – | – | –
11 | CC(=O)NCCCC[C@H](NC(=O)OCC1c2ccccc2-c2ccccc21)C(=O)Nc1ccc2c(C)cc(=O)oc2c1 | – | – | 90 | 86 | 47 | 74 | 78 | – | – | – | –
12 | CC1(C)NC(=O)[C@H](CCCCCC(=O)NO)NC(=O)[C@H]2CCCN2C(=O)[C@H](Cc2ccccc2)NC1=O (cyclo([Aib]F[dP][Asu](NHOH))) | – | – | – | – | – | – | – | – | 0.137 | 0.0212 | 0.226
13 | CCC(=O)NCCCC[C@H](NC(=O)OCc1ccccc1)C(=O)Nc1ccc2c(C)cc(=O)oc2c1 | – | – | 87 | 74 | 20 | 33 | 47 | – | – | – | –
14 | Cc1cc(=O)oc2cc(NC(=O)[C@H](CCCCNC(=O)Cc3ccccc3)NC(=O)OCc3ccccc3)ccc12 | – | – | 0 | 0 | 0 | 0 | 0 | – | – | – | –
15 | CC(=O)NCCCC[C@H](NC(=O)OCc1ccccc1)C(=O)Nc1ccc2c(C)cc(=O)oc2c1 | – | – | 100 | 96 | 67 | 87 | 93 | – | – | – | –
